Only a selection was taken, and hits are over-represented in it overall.
Phagocytosis inh = macrophage phagocytosis inhibition; J774A.1 macrophage IgG-bead phagocytosis, imaging; inhibition, % at 5 µM; 110,000 tested, 0.07% active;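 active = inhibition above the mean of the plate negative controls plus 5 SD, cut at about 13% in these data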;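 also: phagocytic index as fraction of beads internalized from green versus red external bead signal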
HCT116 bCat-KO = beta-catenin-lacking colon tumor cell growth suppression; HCT116 beta-catenin knockout viability, CellTiter-Glo, 60 h; hits give low values; viability, % at 10 µM; 140,000 tested, 1.5% active; AID 818;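 active = viability at or under a set limit, the compound median less 4 SD, cut at about 6% in these data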
HUVEC prolif 384 = human endothelial cell proliferation inhibition | HUVEC proliferation, CellTiter-Glo luminescence, 72 h; hits give low values | viability, % at 10 µM (by protocol) | 86,000 tested, 1.1% active | AID 648;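 active = viability at or below 30%; inactive = viability above 30%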
H69AR growth 86K = growth inhibitors of human H69AR lung tumor cells. viability, % at 10 µM. H69AR lung tumor viability, ATP luminescence, 72 h; hits give low values. AID 598. 85,000 tested, 6% active;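 active = viability at or below 40%; inactive = viability above 40%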;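 also: multidrug resistant small cell line overexpressing MRP-1 efflux transporter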
HCT116 PTEN-null = growth suppressors of cells with PTEN tumor suppressor deletion | HCT116 PTEN-null viability, CellTiter-Glo, 60 h; hits give low values | viability, % at 10 µM | 140,000 tested, 1.2% active;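 active = viability at or below a set limit, 4 SD under the median of all tested compounds, cut at about 3.7% in these data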;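 also: PTEN knockout HCT116 line with beta catenin targeted HCT116 as companion control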
Fibroblast inh = blocks proliferation of human lung fibroblasts | LL 47 human lung fibroblast viability, ATP luminescence; hits give low values | viability, % at 10 µM | 85,000 tested, 1.1% active;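 active = viability at or below 50% in the single dose screen; inactive = viability above 50%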;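 also: compound exposure lasted 72 h before the ATP readout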
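Assay system: human lung fibroblast line LL 47, low passage. Input: 1,150 fibroblasts seeded per well. Times: overnight cell rest, 72 h compound treatment at 37 °C. Evaluation: % viability of median cell-only signal. Technique: luminescent ATP detection, CellTiter-Glo. Control set: cell-only wells, no compound.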
Large screens that a line does not name were inactive.

CC(C)N1CC=C2C(C#N)=C(N)C(C#N)(C#N)C(c3ccccc3)C2C1 (centres undefined)	none (no result: HUVEC prolif 384, H69AR growth 86K, Fibroblast inh)
CCc1ccc2c(c1)C(c1ccc([N+](=O)[O-])cc1)=NNC(c1ccc(Br)cc1)=N2	none (no result: Phagocytosis inh, HUVEC prolif 384, H69AR growth 86K, Fibroblast inh)
CC1Cc2ccccc2N1C(=O)c1cc2c(=O)n3ccccc3nc2n1C (centres undefined)	H69AR growth 86K 12.8 (no result: Phagocytosis inh)
CCCCCCOC(=O)C(C#N)c1nc2ccccc2nc1N1CCN(CC)CC1 (centres undefined)	HUVEC prolif 384 4.3
O=C(NC(=S)Nc1nc2c(s1)CSc1ccccc1-2)c1ccccc1	none
Cc1nc(NC(=O)c2ccccc2)sc1-c1csc(N)n1	H69AR growth 86K 30
CCn1ncc(C2=NOC(C(=O)Nc3c(C)n(C)n(-c4ccccc4)c3=O)C2)c1C (centres undefined)	none
COc1ccc(CNc2nc(SCc3cc(=O)n4cc(Cl)ccc4n3)nc3ccccc23)cc1	none (no result: HUVEC prolif 384, H69AR growth 86K, Fibroblast inh)
Cc1nc2ccc(C(=O)OCc3ccccc3Br)cc2nc1C	none (no result: HUVEC prolif 384, H69AR growth 86K, Fibroblast inh)
CN1CCCN(C(=O)c2cc(=O)[nH]c3ccccc23)c2nc3ccccc3nc21	none
Cc1ccc(N(CC(O)CON=C2c3ccccc3-c3ccccc32)S(C)(=O)=O)cc1 (centres undefined)	H69AR growth 86K 15.1
O=c1/c(=C/c2ccco2)sc2n1CN(c1ccccc1)CN=2	none
CCOc1c(OC(C)=O)ccc(/C=C/c2ccc3cccc(OC(C)=O)c3n2)c1[N+](=O)[O-]	HCT116 bCat-KO 1.5, HCT116 PTEN-null 3.2 (no result: HUVEC prolif 384, H69AR growth 86K, Fibroblast inh)
Cc1ccc2c(CC(=O)Nc3ccc(N4CCN(C)CC4)cc3C)coc2c1	HUVEC prolif 384 15, H69AR growth 86K 22
O=C(CN1C(=O)C2C3C=CC(C4CC34)C2C1=O)OCC(=O)c1ccccc1 (centres undefined)	none (no result: HUVEC prolif 384, H69AR growth 86K, Fibroblast inh)
CCc1nc(SCC(=O)NCc2ccc(F)cc2)c2c(=O)n(C)c(=O)n(C)c2n1	none
O=C1CCCC(O)=C1C(C#Cc1ccccc1)C1=C(O)CCCC1=O	H69AR growth 86K 7.3
COc1ccc(OCC(O)Cn2c(=N)n(CCN3CCCCC3)c3ccccc32)cc1 (centres undefined)	none
COc1cccc(-n2nnnc2S(C)(=O)=O)c1	H69AR growth 86K 1.1, HCT116 PTEN-null 1.3, Fibroblast inh 46.6
Cc1cc(C=O)c2c(c1)C=CC1(Oc3ccccc3C(=O)N1C)O2 (centres undefined)	H69AR growth 86K 21.6 (no result: Phagocytosis inh)
O=C(N/N=C\c1ccc(CNS(=O)(=O)c2ccc(Cl)cc2)o1)C(=O)Nc1ccc(Oc2ccccc2)cc1	HCT116 bCat-KO 1.4, HCT116 PTEN-null 2.0 (no result: HUVEC prolif 384, H69AR growth 86K, Fibroblast inh)
Fc1ccc(Br)cc1C1C=C(c2ccc(Br)s2)Nc2ncnn21 (centres undefined)	H69AR growth 86K 29
CCOc1cccc(-c2nnc3sc(C4CCCCC4)nn23)c1	HCT116 bCat-KO 6.1
CC1=C(C#N)c2nc(N)c(C#N)c(C)c2/C1=C\c1ccc(C)cc1	HCT116 bCat-KO 3.2, HUVEC prolif 384 4.3, HCT116 PTEN-null 1.9, Fibroblast inh 3.3 (no result: Phagocytosis inh)
O=c1/c(=C/c2ccco2)sc2n1CN(c1cccc(Br)c1)CN=2	H69AR growth 86K 32
CC(C)(c1ccccc1)c1ccc(OCCCNCCO)cc1	HCT116 bCat-KO 1.8, HUVEC prolif 384 26, H69AR growth 86K 0.9
Cc1ccc([N+](=O)[O-])cc1-c1[nH]c(-c2ccc(O)c(O)c2)nc1-c1ccccc1	H69AR growth 86K 10
COc1ccc(/C=C2/C(=O)N(CC3CCCO3)C(=S)N2C)c(OC)c1 (centres undefined)	none (no result: HUVEC prolif 384, H69AR growth 86K, Fibroblast inh)
COc1ccc(NC(=O)CSc2nc3ccccc3c(=O)n2-c2ccc3c(c2)OCO3)c(OC)c1	H69AR growth 86K 9.4
CC(=O)c1c(N2CCN(C)CC2)[nH]c(-c2ccccc2)nc1=S	none
CC(=O)c1ccc(NC(=S)N2C(C)CCCC2C)cc1 (centres undefined)	none (no result: HUVEC prolif 384, H69AR growth 86K, Fibroblast inh)
COc1ccccc1OCC(O)Cn1c(=N)n(Cc2ccccc2)c2ccccc21 (centres undefined)	HCT116 bCat-KO 5.2
CCOc1ccc(C(=O)NC(=S)Nc2ncccc2C)cc1[N+](=O)[O-]	HCT116 bCat-KO 2.8, HCT116 PTEN-null 3.3 (no result: HUVEC prolif 384, H69AR growth 86K, Fibroblast inh)
Clc1ccc(C2=C3CCCCn4c(-c5ccccc5)c[n+](c43)C2)cc1	HUVEC prolif 384 18, H69AR growth 86K 36, Fibroblast inh 42 (no result: Phagocytosis inh)
CO/N=C/c1ccc(Sc2ccc(C)cc2)c([N+](=O)[O-])c1	none
O=C1CCCC2=C1C(c1ccccc1O)C1=C(CCCC1=O)O2	none
O=C(CN(Cc1cccs1)C(=O)CSc1nnc(COc2ccccc2)o1)NC1CCCCC1	H69AR growth 86K 40 (no result: Phagocytosis inh)
CC(C)SC1=NC(C)(C)C=C(/C=C/c2c(Cl)cccc2Cl)N1	none
